Tested on: HEK-293T
Assay: Multiplex assay against HEK293T;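 as to Population Tubulin-Different-Phenotype (%): share of the cells with healthy nuclei that show this phenotype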
Assay type: toxicity, cell-based
Conditions: human
In short: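 Live cells were stained at seeding with Hoechst33342, BioTracker Green Microtubule Cytoskeleton Dye, MitoTracker Red and Annexin V Alexa Fluor 680. Following compound addition, they were imaged on a CQ1 microscope at 37°C and 5% CO2 and gated by CellPathfinder machine learning into Hoechst high-intensity objects or normal cells, with normal cells split into healthy, pyknosed or fragmented nuclei and pyknosed cells into mitotic or apoptotic. Tubulin, mitochondrial-mass and membrane-permeability phenotypes are per cents of healthy-nucleus cells.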

[1] = 12 h, 1 µM, compound concentration 1 uM, replicate 1
[2] = 12 h, 1 µM, compound concentration 1 uM, replicate 2
[3] = 12 h, 10 µM, compound concentration 10 uM, replicate 1
[4] = 12 h, 10 µM, compound concentration 10 uM, replicate 2
[5] = 24 h, 1 µM, compound concentration 1 uM, replicate 1
[6] = 24 h, 1 µM, compound concentration 1 uM, replicate 2
[7] = 24 h, 10 µM, compound concentration 10 uM, replicate 1
[8] = 24 h, 10 µM, compound concentration 10 uM, replicate 2
[9] = 48 h, 1 µM, compound concentration 1 uM, replicate 1
[10] = 48 h, 1 µM, compound concentration 1 uM, replicate 2
[11] = 48 h, 10 µM, compound concentration 10 uM, replicate 1
[12] = 48 h, 10 µM, compound concentration 10 uM, replicate 2

## COc1cc2ncn(-c3cc(OCc4ccccc4C(F)(F)F)c(C(N)=O)s3)c2cc1OC [GW843682X]
[1]
  Population Apoptotic (%): 62%
  Population Fragmented Nuclei (%): 14%
  Population Healthy Nuclei (%): 44%
  Population Hoechst High Intensity Objects (%): 13%
  Population Membrane Permeable-Phenotype (%): 5%
  Population Mitochondria Different-Phenotype (%): 84%
  Population Mitotic Cells (%): 37%
  Population Normal (%): 86%
  Population Pyknosed Nuclei (%): 40%
  Population Tubulin-Different-Phenotype (%): 64%
  Total Cell Count: 252
[2]
  Population Apoptotic (%): 25%
  Population Fragmented Nuclei (%): 4%
  Population Healthy Nuclei (%): 38%
  Population Hoechst High Intensity Objects (%): 2%
  Population Membrane Permeable-Phenotype (%): 11%
  Population Mitochondria Different-Phenotype (%): 34%
  Population Mitotic Cells (%): 74%
  Population Normal (%): 97%
  Population Pyknosed Nuclei (%): 56%
  Population Tubulin-Different-Phenotype (%): 47%
  Total Cell Count: 208
[3]
  Population Apoptotic (%): 57%
  Population Fragmented Nuclei (%): 12%
  Population Healthy Nuclei (%): 54%
  Population Hoechst High Intensity Objects (%): 14%
  Population Membrane Permeable-Phenotype (%): 9%
  Population Mitochondria Different-Phenotype (%): 97%
  Population Mitotic Cells (%): 42%
  Population Normal (%): 85%
  Population Pyknosed Nuclei (%): 33%
  Population Tubulin-Different-Phenotype (%): 97%
  Total Cell Count: 272
[4]
  Population Apoptotic (%): 31%
  Population Fragmented Nuclei (%): 11%
  Population Healthy Nuclei (%): 50%
  Population Hoechst High Intensity Objects (%): 4%
  Population Membrane Permeable-Phenotype (%): 11%
  Population Mitochondria Different-Phenotype (%): 88%
  Population Mitotic Cells (%): 68%
  Population Normal (%): 96%
  Population Pyknosed Nuclei (%): 38%
  Population Tubulin-Different-Phenotype (%): 99%
  Total Cell Count: 250
[5]
  Population Apoptotic (%): 56%
  Population Fragmented Nuclei (%): 11%
  Population Healthy Nuclei (%): 39%
  Population Hoechst High Intensity Objects (%): 19%
  Population Membrane Permeable-Phenotype (%): 7%
  Population Mitochondria Different-Phenotype (%): 81%
  Population Mitotic Cells (%): 43%
  Population Normal (%): 80%
  Population Pyknosed Nuclei (%): 49%
  Population Tubulin-Different-Phenotype (%): 73%
  Total Cell Count: 252
[6]
  Population Apoptotic (%): 24%
  Population Fragmented Nuclei (%): 5%
  Population Healthy Nuclei (%): 41%
  Population Hoechst High Intensity Objects (%): 4%
  Population Membrane Permeable-Phenotype (%): 3%
  Population Mitochondria Different-Phenotype (%): 43%
  Population Mitotic Cells (%): 75%
  Population Normal (%): 95%
  Population Pyknosed Nuclei (%): 53%
  Population Tubulin-Different-Phenotype (%): 65%
  Total Cell Count: 205
[7]
  Population Apoptotic (%): 71%
  Population Fragmented Nuclei (%): 11%
  Population Healthy Nuclei (%): 57%
  Population Hoechst High Intensity Objects (%): 15%
  Population Membrane Permeable-Phenotype (%): 6%
  Population Mitochondria Different-Phenotype (%): 96%
  Population Mitotic Cells (%): 28%
  Population Normal (%): 84%
  Population Pyknosed Nuclei (%): 31%
  Population Tubulin-Different-Phenotype (%): 90%
  Total Cell Count: 270
[8]
  Population Apoptotic (%): 57%
  Population Fragmented Nuclei (%): 14%
  Population Healthy Nuclei (%): 53%
  Population Hoechst High Intensity Objects (%): 3%
  Population Membrane Permeable-Phenotype (%): 3%
  Population Mitochondria Different-Phenotype (%): 95%
  Population Mitotic Cells (%): 42%
  Population Normal (%): 96%
  Population Pyknosed Nuclei (%): 32%
  Population Tubulin-Different-Phenotype (%): 96%
  Total Cell Count: 264
[9]
  Population Apoptotic (%): 53%
  Population Fragmented Nuclei (%): 17%
  Population Healthy Nuclei (%): 31%
  Population Hoechst High Intensity Objects (%): 17%
  Population Membrane Permeable-Phenotype (%): 3%
  Population Mitochondria Different-Phenotype (%): 84%
  Population Mitotic Cells (%): 46%
  Population Normal (%): 82%
  Population Pyknosed Nuclei (%): 50%
  Population Tubulin-Different-Phenotype (%): 72%
  Total Cell Count: 248
[10]
  Population Apoptotic (%): 55%
  Population Fragmented Nuclei (%): 7%
  Population Healthy Nuclei (%): 63%
  Population Hoechst High Intensity Objects (%): 2%
  Population Membrane Permeable-Phenotype (%): 13%
  Population Mitochondria Different-Phenotype (%): 36%
  Population Mitotic Cells (%): 44%
  Population Normal (%): 97%
  Population Pyknosed Nuclei (%): 29%
  Population Tubulin-Different-Phenotype (%): 67%
  Total Cell Count: 220
[11]
  Population Apoptotic (%): 72%
  Population Fragmented Nuclei (%): 18%
  Population Healthy Nuclei (%): 46%
  Population Hoechst High Intensity Objects (%): 12%
  Population Membrane Permeable-Phenotype (%): 3%
  Population Mitochondria Different-Phenotype (%): 96%
  Population Mitotic Cells (%): 27%
  Population Normal (%): 87%
  Population Pyknosed Nuclei (%): 34%
  Population Tubulin-Different-Phenotype (%): 85%
  Total Cell Count: 260
[12]
  Population Apoptotic (%): 59%
  Population Fragmented Nuclei (%): 7%
  Population Healthy Nuclei (%): 42%
  Population Hoechst High Intensity Objects (%): 4%
  Population Membrane Permeable-Phenotype (%): 7%
  Population Mitochondria Different-Phenotype (%): 92%
  Population Mitotic Cells (%): 40%
  Population Normal (%): 95%
  Population Pyknosed Nuclei (%): 50%
  Population Tubulin-Different-Phenotype (%): 92%
  Total Cell Count: 247

## Cc1ccc(C)c(Oc2ccncc2C(=O)N2CCN(C3CC3)c3ccccc32)c1
[1]
  Population Apoptotic (%): 43%
  Population Healthy Nuclei (%): 48%
  Population Mitotic Cells (%): 56%
  Population Normal (%): 91%
  Population Pyknosed Nuclei (%): 44%
  Total Cell Count: 385
[2]
  Population Apoptotic (%): 16%
  Population Healthy Nuclei (%): 42%
  Population Mitotic Cells (%): 83%
  Population Normal (%): 96%
  Population Pyknosed Nuclei (%): 54%
  Total Cell Count: 221
[3]
  Population Apoptotic (%): 88%
  Population Healthy Nuclei (%): 23%
  Population Mitotic Cells (%): 11%
  Population Normal (%): 78%
  Population Pyknosed Nuclei (%): 62%
  Total Cell Count: 200
[4]
  Population Apoptotic (%): 56%
  Population Healthy Nuclei (%): 14%
  Population Mitotic Cells (%): 43%
  Population Normal (%): 93%
  Population Pyknosed Nuclei (%): 77%
  Total Cell Count: 112
[5]
  Population Apoptotic (%): 46%
  Population Healthy Nuclei (%): 52%
  Population Mitotic Cells (%): 53%
  Population Normal (%): 89%
  Population Pyknosed Nuclei (%): 38%
  Total Cell Count: 403
[6]
  Population Apoptotic (%): 11%
  Population Healthy Nuclei (%): 53%
  Population Mitotic Cells (%): 88%
  Population Normal (%): 98%
  Population Pyknosed Nuclei (%): 40%
  Total Cell Count: 272
[7]
  Population Apoptotic (%): 89%
  Population Healthy Nuclei (%): 29%
  Population Mitotic Cells (%): 10%
  Population Normal (%): 82%
  Population Pyknosed Nuclei (%): 53%
  Total Cell Count: 213
[8]
  Population Apoptotic (%): 68%
  Population Healthy Nuclei (%): 24%
  Population Mitotic Cells (%): 31%
  Population Normal (%): 91%
  Population Pyknosed Nuclei (%): 63%
  Total Cell Count: 127
[9]
  Population Apoptotic (%): 41%
  Population Healthy Nuclei (%): 63%
  Population Mitotic Cells (%): 58%
  Population Normal (%): 91%
  Population Pyknosed Nuclei (%): 26%
  Total Cell Count: 567
[10]
  Population Apoptotic (%): 18%
  Population Healthy Nuclei (%): 77%
  Population Mitotic Cells (%): 81%
  Population Normal (%): 97%
  Population Pyknosed Nuclei (%): 18%
  Total Cell Count: 425
[11]
  Population Apoptotic (%): 84%
  Population Healthy Nuclei (%): 40%
  Population Mitotic Cells (%): 15%
  Population Normal (%): 84%
  Total Cell Count: 206
[12]
  Population Apoptotic (%): 76%
  Population Healthy Nuclei (%): 48%
  Population Mitotic Cells (%): 23%
  Population Normal (%): 90%
  Population Pyknosed Nuclei (%): 45%
  Total Cell Count: 127
